According to article PMC9299520 (Nature structural & molecular biology, 2022):

Legend:
[1] = biological target: T1, 5-HT5AR (Homo sapiens, UniProt P47898); assay: BRET2 Gi1-activation assay, WT 5-HT5AR; format: cell-based; details: normalized to % of 5-HT
[2] = biological target: mutant 5-HT5AR (Homo sapiens, UniProt P47898, E305A); assay: BRET2 Gi1-activation assay, mutant 5-HT5ARs; format: cell-based; details: mutant E305A
[3] = biological target: mutant 5-HT5AR (Homo sapiens, UniProt P47898, S204C); assay: BRET2 Gi1-activation assay, mutant 5-HT5ARs; format: cell-based; details: mutant S204C
[4] = test system: mutant 5-HT5AR; assay: BRET2 Gi1-activation assay, mutant 5-HT5ARs; format: cell-based, human; details: for effect on Gi1 activation: mutants S204A and S204G
[5] = biological target: T1, 5-HT5AR; assay: BRET1 miniGi recruitment assay; format: cell-based; details: wild type 5-HT5AR
In short: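 Transfected cells were plated after at least 24 h onto poly-lysine-coated plates in DMEM with 1% dialyzed FBS, at 40,000 cells/well, and left overnight. They were washed with HBSS/20 mM HEPES pH 7.4, then given coelenterazine h (5 μM final) and test compound dilutions with 0.3% BSA and 0.03% ascorbic acid. After 10 min at room temperature, emissions at 485 and 530 nm were read, and eYFP/Rluc BRET ratio was plotted against concentration.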

[6] = biological target: mutant 5-HT5AR (Homo sapiens, UniProt P47898, A227L); assay: BRET2 Gi1-activation assay, mutant 5-HT5ARs; format: cell-based; details: mutant A227L versus WT
mutant 5-HT5AR (Homo sapiens, UniProt P47898, A227L), sequence (P47898 whole entry A227L): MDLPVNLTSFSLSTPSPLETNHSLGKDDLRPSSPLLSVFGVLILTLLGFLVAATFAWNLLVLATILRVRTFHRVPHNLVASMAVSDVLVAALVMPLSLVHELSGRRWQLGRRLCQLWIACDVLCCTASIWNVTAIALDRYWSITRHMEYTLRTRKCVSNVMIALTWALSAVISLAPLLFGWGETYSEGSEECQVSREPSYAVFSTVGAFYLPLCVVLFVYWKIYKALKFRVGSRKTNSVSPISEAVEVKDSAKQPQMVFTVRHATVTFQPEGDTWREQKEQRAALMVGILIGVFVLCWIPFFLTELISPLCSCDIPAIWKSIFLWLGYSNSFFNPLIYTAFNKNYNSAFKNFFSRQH

T1 sequence (P47898 whole entry): as the sequence (P47898 whole entry A227L) above, with L227A counted along it
mutant 5-HT5AR (Homo sapiens, UniProt P47898, S204C), sequence (P47898 whole entry S204C): as the sequence (P47898 whole entry A227L) above, with S204C, L227A counted along it
mutant 5-HT5AR (Homo sapiens, UniProt P47898, E305A), sequence (P47898 whole entry E305A): as the sequence (P47898 whole entry A227L) above, with L227A, E305A counted along it

| SMILES | agonist type for Gi signaling [1] | effect on activation of Gi1 signaling [2] | effect on Gi1 activation [3] | effect on Gi1 activation [4] | miniGi recruitment [5] | increase of efficacy of Gi1 activation [6] [%] | improvement of potency of Gi1 activation ([4]; {}) |
| --- | --- | --- | --- | --- | --- | --- | --- |
| CC[C@@H](CO)NC(=O)[C@@H]1C=C2c3cccc4[nH]cc(c34)C[C@H]2N(C)C1 [methylergometrine] | full agonist | – | – | – | – | – | – |
| NCCc1c[nH]c2ccc(C(N)=O)cc12 [5-CT, 5-carboxamidotryptamine] | full agonist | failed to show a large effect | severely affected | dramatically reduced the potency | unable to efficiently recruit miniGi | – | – |
| NCCc1c[nH]c2ccc(O)cc12 [5-HT, 5-hydroxytryptamine] | – | – | severely affected | modest effects on both the potency and efficacy | – | 20 | more than 30 fold |
